# Measurements: ChEMBL document CHEMBL1152649, “Synthesis, cytotoxicity and human telomerase inhibition activities of a series of 1,2-heteroannelated anthraquinones and anthra[1,2-d]imidazole-6,11-dione homologues” (2009)
# Active and inactive are the calls of the source. The calls are words filed in the database; no cut-off is given here.
# Key:
# NCI-H322M = assay: Growth inhibition of human NCI-H322M cells; format: functional
# In short: (§1)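 NCI 60 cancer cell line screen run per the Developmental Therapeutics Program protocol. Dose–response curves were plotted against log10 drug concentration for each cell line within its subpanel, and mean graph midpoint values were calculated.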
# SNB-19 [1] = assay: Antiproliferative activity against human SNB19 cells assessed as cell growth at 10 uM; format: functional; conditions: read-out: Activity
# In short: (§2)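 NCI 60 cell line panel, single-dose screen (10^-5 M) run by the developmental therapeutics program protocol. Results are given as growth percent of treated cells relative to untreated control cells for each line.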
# OVCAR-3 = assay: Growth inhibition of human OVCAR-3 cells; format: functional; in short: as §1
# KM12 [2] = assay: Antiproliferative activity against human KM12 cells assessed as cell growth at 10 uM; format: functional; conditions: read-out: Activity; in short: as §2
# [3] = Cytotoxicity against human H1299 cells at 1 uM after 48 hrs by MTT assay; format: functional; conditions: NCI-H1299, 48 h
# In short: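 H1299 non-small cell lung cancer cells were grown in RPMI 1640 with 10% FBS, penicillin and streptomycin at 37 °C under 5% CO2. About 2 × 10³ cells per well were seeded and left 24 h. Compounds were dissolved fresh in DMSO, diluted into complete medium and applied for 48 h. MTT was then added for 4 h at 37 °C, followed by lysis buffer (20% SDS, 50% DMF) for 16 h, and absorbance was read at 550 nm.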
# HCT-15 = assay: Growth inhibition of human HCT15 cells; format: functional; in short: as §1
# ACHN = assay: Growth inhibition of human ACHN cells; format: functional; in short: as §1
# K562 [4] = assay: Growth inhibition of human K562 cells; format: functional; in short: as §1
# [5] = target: Telomerase reverse transcriptase (Homo sapiens) (UniProt O14746); assay: Inhibition of telomerase in human H1299 cells up to 100 uM by TRAP assay; format: cell-based
# In short: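 PCR-based telomeric repeat amplification protocol (TRAP). The telomerase source was total lysate of H1299 lung cancer cells, with protein measured against BSA standards. Controls were extract without inhibitor and RNase A-treated extract.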
# SK-MEL-2 = assay: Antiproliferative activity against human SK-MEL-2 cells assessed as cell growth at 10 uM; format: functional; conditions: read-out: Activity; in short: as §2
# DU-145 [6] = assay: Antiproliferative activity against human DU145 cells assessed as cell growth at 10 uM; format: functional; conditions: read-out: Activity; in short: as §2
# HOP-62 [7] = assay: Growth inhibition of human HOP62 cells; format: functional; in short: as §1
# A549 = assay: Growth inhibition of human A549 cells; format: functional; in short: as §1
# K562 [8] = assay: Antiproliferative activity against human K562 cells assessed as cell growth at 10 uM; format: functional; conditions: read-out: Activity; in short: as §2
# SW-620 = assay: Growth inhibition of human SW620 cells; format: functional
# In short: (§3)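 Assayed in the NCI 60 human cancer cell line panel under the Developmental Therapeutics Program protocol. For each line, dose–response curves were plotted against log10 drug concentration. In the one-dose screen at 10^-5 M, growth was given as percent of untreated control cells, and mean graph midpoint values were averaged.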
# BT-549 = assay: Growth inhibition of human BT549 cells; format: functional; in short: as §1
# NCI-H226 = assay: Antiproliferative activity against human NCI-H226 cells assessed as cell growth at 10 uM; format: functional; conditions: read-out: Activity; in short: as §2
# U-251 = assay: Growth inhibition of human U251 cells; format: functional; in short: as §3
# UACC-62 = assay: Growth inhibition of human UACC62 cells; format: functional; in short: as §3
# DU-145 [9] = assay: Growth inhibition of human DU145 cells; format: functional; in short: as §1
# 786-0 = assay: Growth inhibition of human 786-0 cells; format: functional; in short: as §1
# SNB-19 [10] = assay: Growth inhibition of human SNB19 cells; format: functional; in short: as §3
# SF-268 = assay: Growth inhibition of human SF268 cells; format: functional; in short: as §3
# SF-539 = assay: Antiproliferative activity against human SF539 cells assessed as cell growth at 10 uM; format: functional; conditions: read-out: Activity; in short: as §2
# PC-3 = assay: Growth inhibition of human PC3 cells; format: functional; in short: as §3
# COLO 205 = assay: Antiproliferative activity against human COLO205 cells assessed as cell growth at 10 uM; format: functional; conditions: read-out: Activity; in short: as §2
# KM12 [11] = assay: Growth inhibition of human KM12 cells; format: functional; in short: as §1
# NCI-H460 = assay: Growth inhibition of human NCI-H460 cells; format: functional; in short: as §1
# [12] = target: Telomerase reverse transcriptase (Homo sapiens) (UniProt O14746); assay: Inhibition of TERT in human H1299 cells assessed as residual transcriptional activity at 1 uM after 24 hrs by SEAP reporter gene assay; values are per cent of control
# MDA-MB-231 = assay: Growth inhibition of human MDA-MB-231 cells; format: functional; in short: as §1
# A498 = assay: Growth inhibition of human A498 cells; format: functional; in short: as §1
# OVCAR-5 = assay: Antiproliferative activity against human OVCAR5 cells assessed as cell growth at 10 uM; format: functional; conditions: read-out: Activity; in short: as §2
# MDA-MB-435 = assay: Growth inhibition of human MDA-MB-435 cells; format: functional; in short: as §1
# SN12C = assay: Antiproliferative activity against human SN12C cells assessed as cell growth at 10 uM; format: functional; conditions: read-out: Activity; in short: as §2
# OVCAR-4 = assay: Growth inhibition of human OVCAR4 cells; format: functional; in short: as §1
# UACC-257 = assay: Antiproliferative activity against human UACC257 cells assessed as cell growth at 10 uM; format: functional; conditions: read-out: Activity
# In short: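 NCI 60 cell line panel, single dose (10^-5 M), run per the Developmental Therapeutics Program protocol (one dose mean graph). Each result is the growth percentage of treated cells relative to untreated control cells.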
# [13] = Antiproliferative activity against human RPMI8266 cells assessed as cell growth at 10 uM; format: functional; conditions: read-out: Activity; in short: as §2
# HOP-62 [14] = assay: Antiproliferative activity against human HOP62 cells assessed as cell growth at 10 uM; format: functional; conditions: read-out: Activity; in short: as §2
# [15] = read-out: LC50 (the source's name)
# Telomerase reverse transcriptase (Homo sapiens), sequence (O14746 whole entry): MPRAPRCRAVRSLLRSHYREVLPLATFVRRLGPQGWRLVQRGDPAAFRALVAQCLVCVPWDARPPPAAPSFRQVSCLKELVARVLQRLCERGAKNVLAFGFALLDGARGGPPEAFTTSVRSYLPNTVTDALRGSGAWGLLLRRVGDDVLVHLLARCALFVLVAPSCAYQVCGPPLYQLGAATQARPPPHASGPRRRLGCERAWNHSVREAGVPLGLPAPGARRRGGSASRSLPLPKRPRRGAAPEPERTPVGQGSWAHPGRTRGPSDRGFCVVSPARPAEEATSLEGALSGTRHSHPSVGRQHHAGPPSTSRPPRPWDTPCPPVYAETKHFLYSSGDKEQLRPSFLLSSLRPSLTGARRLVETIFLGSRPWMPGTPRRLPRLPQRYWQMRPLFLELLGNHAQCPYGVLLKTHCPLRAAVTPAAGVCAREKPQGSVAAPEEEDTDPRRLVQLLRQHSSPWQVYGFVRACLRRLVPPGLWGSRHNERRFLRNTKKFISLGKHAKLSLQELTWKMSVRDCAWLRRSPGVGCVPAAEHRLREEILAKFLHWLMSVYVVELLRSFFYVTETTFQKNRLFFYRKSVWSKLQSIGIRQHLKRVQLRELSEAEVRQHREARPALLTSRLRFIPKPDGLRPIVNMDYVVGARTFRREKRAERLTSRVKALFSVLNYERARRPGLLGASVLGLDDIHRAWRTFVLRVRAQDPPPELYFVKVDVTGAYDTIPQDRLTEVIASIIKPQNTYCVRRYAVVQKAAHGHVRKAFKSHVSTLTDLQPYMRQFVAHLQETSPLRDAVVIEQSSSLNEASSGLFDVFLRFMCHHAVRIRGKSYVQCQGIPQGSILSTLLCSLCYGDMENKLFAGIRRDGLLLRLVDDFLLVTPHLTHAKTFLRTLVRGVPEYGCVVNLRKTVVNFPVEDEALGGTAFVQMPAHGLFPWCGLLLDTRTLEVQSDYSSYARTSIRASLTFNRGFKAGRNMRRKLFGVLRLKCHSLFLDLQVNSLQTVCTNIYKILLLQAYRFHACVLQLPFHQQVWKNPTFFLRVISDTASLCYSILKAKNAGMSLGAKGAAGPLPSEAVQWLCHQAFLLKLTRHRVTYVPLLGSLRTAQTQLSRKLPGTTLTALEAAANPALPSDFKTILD
compound,measurement,setting,value
O=C1c2ccccc2C(=O)c2c1ccc1nccnc21,GI50,NCI-H322M,16.3 µM
same,TGI,NCI-H322M,96.1 µM
same,CC50,NCI-H322M; [15],> 100 µM
same,growth at 10 µM,SNB-19 [1],87.3%
same,GI50,OVCAR-3,2.34 µM
same,TGI,OVCAR-3,12.5 µM
same,CC50,OVCAR-3; [15],> 100 µM
same,growth at 10 µM,KM12 [2],61%
same,viability at 1 µM,[3],98%
same,GI50,HCT-15,4.63 µM
same,TGI,HCT-15,84.3 µM
same,CC50,HCT-15; [15],> 100 µM
same,GI50,ACHN,3.85 µM
same,TGI,ACHN,> 100 µM
same,CC50,ACHN; [15],> 100 µM
same,GI50,K562 [4],0.07 µM
same,LC50,K562 [4],> 100 µM
same,TGI,K562 [4],> 100 µM
same,inhibition,[5],inactive
same,growth at 10 µM,SK-MEL-2,6.66%
same,growth at 10 µM,DU-145 [6],93.3%
same,GI50,HOP-62 [7],5.64 µM
same,TGI,HOP-62 [7],> 100 µM
same,CC50,HOP-62 [7]; [15],> 100 µM
same,GI50,A549,4.53 µM
same,TGI,A549,> 100 µM
same,CC50,A549; [15],> 100 µM
same,growth at 10 µM,K562 [8],37.2%
same,GI50,SW-620,1.71 µM
same,TGI,SW-620,30.8 µM
same,CC50,SW-620; [15],> 100 µM
same,GI50,BT-549,12.2 µM
same,LC50,BT-549,> 100 µM
same,TGI,BT-549,93.5 µM
same,growth at 10 µM,NCI-H226,86.7%
same,GI50,U-251,5.38 µM
same,TGI,U-251,42.9 µM
same,CC50,U-251; [15],> 100 µM
same,GI50,UACC-62,13.3 µM
same,TGI,UACC-62,56.1 µM
same,CC50,UACC-62; [15],> 100 µM
same,GI50,DU-145 [9],11.4 µM
same,TGI,DU-145 [9],34.3 µM
same,CC50,DU-145 [9]; [15],> 100 µM
same,GI50,786-0,8.87 µM
same,TGI,786-0,> 100 µM
same,CC50,786-0; [15],> 100 µM
same,GI50,SNB-19 [10],13.4 µM
same,TGI,SNB-19 [10],> 100 µM
same,CC50,SNB-19 [10]; [15],> 100 µM
same,GI50,SF-268,4.98 µM
same,TGI,SF-268,> 100 µM
same,CC50,SF-268; [15],> 100 µM
same,growth at 10 µM,SF-539,40.7%
same,TGI,PC-3,> 100 µM
same,CC50,PC-3; [15],> 100 µM
same,growth at 10 µM,COLO 205,71.6%
same,GI50,KM12 [11],5.26 µM
same,TGI,KM12 [11],49.5 µM
same,CC50,KM12 [11]; [15],> 100 µM
same,GI50,NCI-H460,2.01 µM
same,TGI,NCI-H460,26.9 µM
same,CC50,NCI-H460; [15],> 100 µM
same,residual activity,[12],105%
same,GI50,MDA-MB-231,19.1 µM
same,LC50 (concentration killing 50% of cells),MDA-MB-231,> 100 µM
same,TGI,MDA-MB-231,> 100 µM
same,GI50,A498,9.31 µM
same,TGI,A498,50.3 µM
same,CC50,A498; [15],> 100 µM
same,growth at 10 µM,OVCAR-5,107%
same,GI50,MDA-MB-435,11.1 µM
same,TGI,MDA-MB-435,23.7 µM
same,CC50,MDA-MB-435; [15],50.4 µM
same,growth at 10 µM,SN12C,64.7%
same,GI50,OVCAR-4,10.5 µM
same,TGI,OVCAR-4,> 100 µM
same,CC50,OVCAR-4; [15],> 100 µM
same,growth at 10 µM,UACC-257,91.1%
CN(C)c1ccc(-c2nc3ccc4c(c3[nH]2)C(=O)c2ccccc2C4=O)cc1,growth at 10 µM,SNB-19 [1],127%
same,growth at 10 µM,KM12 [2],98%
same,viability at 1 µM,[3],88%
same,growth at 10 µM,[13],78.4%
same,growth at 10 µM,HOP-62 [14],102%
same,inhibition,[5],inactive
same,growth at 10 µM,SK-MEL-2,73.2%
same,growth at 10 µM,DU-145 [6],99.9%
same,growth at 10 µM,K562 [8],96.1%
same,growth at 10 µM,NCI-H226,89.3%
same,growth at 10 µM,SF-539,111%
same,growth at 10 µM,COLO 205,208%
same,residual activity,[12],92%
same,growth at 10 µM,OVCAR-5,117%
same,growth at 10 µM,SN12C,94.5%
same,growth at 10 µM,UACC-257,103%
O=C1c2ccccc2C(=O)c2c1ccc1nc(-c3ccc4c(c3)OCO4)[nH]c21,growth at 10 µM,SNB-19 [1],121%
same,growth at 10 µM,KM12 [2],97.8%
same,viability at 1 µM,[3],79%
same,growth at 10 µM,[13],96.2%
same,growth at 10 µM,HOP-62 [14],114%
same,inhibition,[5],inactive
same,growth at 10 µM,SK-MEL-2,41.5%
same,growth at 10 µM,DU-145 [6],107%
same,growth at 10 µM,K562 [8],80.6%
same,growth at 10 µM,NCI-H226,97%
same,growth at 10 µM,SF-539,108%
same,growth at 10 µM,COLO 205,126%
same,residual activity,[12],61%
same,growth at 10 µM,OVCAR-5,111%
same,growth at 10 µM,SN12C,101%
same,growth at 10 µM,UACC-257,117%
